# In the RNAGym collection of RNA variant scans (doi:10.1101/gad.245936.114):
# Variants at the floor of the assay were thinned out.
# B1: tRNA (parent)
# chain: CUCUCGGUAGCCAAGUUGGUUUAAGGCGCAAGACUUUAAUUUAUCACUACGAAAUCUUGAGAUCGGGCGUUCGACUCGCCCCCGGGAGAUUUUUUCCUCGAGCAA
# Variants of: B1
# Test: nonsense suppression (GFP-seq) (ratio to wild type); higher = more function; SUP4oc tRNA, yeast GFP reporter sort-seq
# Summary of the method: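 To measure nonsense suppression, tRNA variants from a library carrying ~3% random mutations were integrated into the yeast genome alongside RFP and a GFP ochre reporter under galactose control. Growth took place in raffinose/galactose medium supplemented with 80 mg/L adenine, followed by sorting into GFP/RFP bins and Illumina sequencing of each bin (phred ≥30). For each variant with ≥100 reads and ≥30 cells, the bin median GFP/RFP values were weighted by its estimated cell share per bin and referenced to the unmutated parent tRNA.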
row,Variant,nonsense suppression
1,A60G,1.14
2,A60C,0.489
3,A60U,0.984
4,C68A C75A,0.0286
5,U63A U76C,0.748
6,G67A U76G G78A,≤ 0.026
7,G67C C79G,1.03
8,G61A U63G,0.227
9,G61A U63C,0.728
10,G61A U63A,0.304
11,A60U G78C G85A,1.16
12,G61A A62U G84U,≤ 0.026
13,A60C G66C,≤ 0.026
14,U58A U70C A74G,≤ 0.026
15,U58A G61A,0.0532
16,G66U C68A G86A,≤ 0.026
17,C64G G66U A87G,≤ 0.026
18,U57C C81U G84U,≤ 0.026
19,C56G A62G,≤ 0.026
20,G67A G78U,0.0411
21,U57A G78C,≤ 0.026
22,G66A G67A G86C,≤ 0.026
23,A62G C83A,≤ 0.026
24,G65C C81G,1.06

row,Variant,nonsense suppression
1,G61C G88A,0.0268
2,G61C G88U,0.0792
3,G67C C81A,≤ 0.026
4,G61C A74U C83G,≤ 0.026
5,U63A C68U,0.755
6,G59C C68A G88U A89C,≤ 0.026
7,A62U G67U G69U,≤ 0.026
8,U57C G66U C81A,≤ 0.026
9,A60G G73C,≤ 0.026
10,U58G G66C C80G,0.0324
11,U63A C75G,1.13
12,A62G G78U,0.0339
13,G61A G85U,0.429
14,G59C C75G,≤ 0.026
15,A60C G85C,0.0595
16,A60G C64G,≤ 0.026
17,U63C U76C,0.693
18,G61C U76C,0.23
19,G61A C83A,0.0363
20,C56A U63G,≤ 0.026
21,G59U A74C C82U,≤ 0.026
22,U57A C75A,0.681
23,U57A C75U,0.03
24,U63C C68U,0.228

row,Variant,nonsense suppression
1,C64G C72U,≤ 0.026
2,G69C C77G,≤ 0.026
3,G61U U71A G86A,≤ 0.026
4,C56U U58C G66U,≤ 0.026
5,G67U C79G,0.768
6,G59A G61A U71G G78U,≤ 0.026
7,G61C G65A C68U,≤ 0.026
8,G59C A87U,≤ 0.026
9,G65A C75A,0.109
10,G65A G73C,≤ 0.026
11,G61C A89C,≤ 0.026
12,U57C G73A,0.0414
13,A60G G66U,0.0286
14,A60C G67A,≤ 0.026
15,G69C A89G,≤ 0.026
16,A62C G85A,≤ 0.026
17,G61U G78U,0.165
18,A62U U71G,≤ 0.026
19,C56U G88U,≤ 0.026
20,G61A C68U G69A G73A,≤ 0.026
21,U63A G78A,0.06
22,G61C G78A C79U,≤ 0.026
23,G59U U63C,0.868
24,G61U C75G,1.08

row,Variant,nonsense suppression
1,U58A U70C G86C A89C,≤ 0.026
2,A60U G65U A74C C82A,≤ 0.026
3,U63G C72U,0.0334
4,G67A C75A C79A,0.203
5,A60C G61U,0.768
6,A62G C75G,0.205
7,A62G C75A,0.219
8,G65A G78A,0.0493
9,G65A G78C,≤ 0.026
10,U58A A74G G88A,≤ 0.026
11,U63G U76A,0.433
12,U63G U76C,0.0764
13,G61U U63C,0.808
14,G61U U63G,0.232
15,C56A U71A,≤ 0.026
16,G59A C75A,0.717
17,G61A C68G,0.0366
18,G61A C68U,0.609
19,A60C C79U,0.14
20,G66U C75A,0.704
21,G65C G66C U76C,0.793
22,G66C G85A,≤ 0.026
23,A60G G86U,0.0427
24,G65U G84U,≤ 0.026

row,Variant,nonsense suppression
1,C64U C81A,≤ 0.026
2,A60U G73A,0.222
3,G61A G73A,0.202
4,A60U U70C U76C,≤ 0.026
5,A60G A74G,0.0684
6,A60G A74C,0.0318
7,G67A G84U,0.0504
8,G61U C80U,0.677
9,U58G G59A C80U G86U,≤ 0.026
10,G66U C79A,≤ 0.026
11,U57C G61A,0.0312
12,U58C G61A,0.0586
13,U58C G61C,0.0324
14,U57C A60U,0.0266
15,U57A C82A,≤ 0.026
16,U63G U70C C75U,0.099
17,C56G G78C,≤ 0.026
18,U57C A89G,≤ 0.026
19,G61C C80U,0.731
20,A62U G78A,0.0537
21,G61U A62U,0.0397
22,G61C U63G,0.12
23,G61C U63C,0.196
24,C68U,1.05

row,Variant,nonsense suppression
1,U58G C77U,≤ 0.026
2,A62G C80U C81G,≤ 0.026
3,G66A G73A,0.182
4,A62G G67A,≤ 0.026
5,A60C G73U,0.049
6,A60C G73C,0.0519
7,G59C G61C,≤ 0.026
8,A60U C79U,0.761
9,A62C G78A,≤ 0.026
10,C64G G85C,≤ 0.026
11,G65C U76A,≤ 0.026
12,G59U,0.116
13,U63G C80U,≤ 0.026
14,G65C G88A,≤ 0.026
15,G67C C83A,≤ 0.026
16,G67A,0.188
17,A60C G84C,0.0911
18,G66C C82U,≤ 0.026
19,U57C A87G,0.0399
20,G61A A87U,0.181
21,G61A A87G,0.197
22,U63G G73A,0.189
23,A62U,0.193
24,C68U G85C,≤ 0.026

row,Variant,nonsense suppression
1,U57A G85U,0.0736
2,U57A G85A,0.165
3,G59U U70C C72A,≤ 0.026
4,C56U A87G,≤ 0.026
5,A60G C81U,0.0488
6,A60U A87G,1.02
7,A60U A62G,0.112
8,G59A G66C,≤ 0.026
9,A60G G85C,0.119
10,A60G G85U,0.138
11,A60G G85A,1.16
12,C68U U71C,0.0274
13,U57A G67U U76C,≤ 0.026
14,G67A U76A G85U,≤ 0.026
15,G61A G69A,0.0276
16,G61A G69C,0.0625
17,U63G C82U,0.0882
18,G66A U76C C81U,≤ 0.026
19,G61C U71C,0.061
20,A62C C64U G84C,≤ 0.026
21,G65U G85A,≤ 0.026
22,U58G G85A,0.0573
23,U58G G85U G86U,≤ 0.026
